# Key:
# Mus musculus [1] = test: Anticonvulsant potency using the intravenous-BIC (bicuculline) test in mice; type: functional
# Summary of the method: (§1)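 Male Crl:CD-1(ICR)BR mice (22-24 g) were dosed orally at 5 mL/kg 60 min before bicuculline 0.6 mg/kg, a dose giving tonic extensor convulsions in at least 97% of vehicle-treated mice. Protection from tonic extension was scored for each mouse. ED50 (95% confidence interval) was obtained by probit analysis, with 10-20 animals per dose.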
# [2] = Toxicity using neurological impairment measured by rotarod test in mice; settings: mouse, in vivo
# Summary of the method: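 Trained male Crl:CD-1(ICR)BR mice (22-24 g) were dosed orally at 5 mL/kg 60 min before testing on a 3-cm rod rotating at 10 rpm. Falls during a 2-min period were counted. TD50, the dose making 50% of animals fall, was calculated by probit analysis, with 10-20 animals per dose.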
# Mus musculus [3] = organism: Mus musculus; test: Anticonvulsant potency using the maximal electroshock test in mice; type: functional
# Summary of the method: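 Male mice received intra-aural shocks through clip electrodes (0.7 s, 28 mA, 80 Hz pulse train, 0.4 ms pulses), a stimulus giving hindlimb tonic extension in at least 97% of controls. Compound was given orally 60 min or ip 30 min beforehand, at 5 mL/kg. Protection meant complete suppression of the hindlimb tonic extensor component. ED50 (95% confidence interval) was obtained by probit analysis, with 10-20 animals per dose.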
# Mus musculus [4] = test: Compound was tested for anticonvulsant potency using the intravenous-BIC (bicuculline) test in mice; 7 out of 20 mice exhibited anticonvulsant activity; type: functional
# Mus musculus [5] = test: Compound was tested for anticonvulsant potency using the intravenous-BIC (bicuculline) test in mice; 6 out of 20 mice exhibited anticonvulsant activity; type: functional
# Mus musculus [6] = test: Compound was tested for anticonvulsant potency using the intravenous-BIC (bicuculline) test in mice; compound at 200 mg/kg induced impaired gait, loss of the righting reflex, and impaired breathing; type: functional; summary of the method: as §1
# Mus musculus [7] = test: Compound was tested for anticonvulsant potency using the 3-MPA (3-mercaptopropionic acid) test in mice upon peroral administration; type: functional; settings: po
# Summary of the method: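 Male Crl:CD-1(ICR)BR mice (22-24 g) were dosed orally at 5 mL/kg 60 min before 3-mercaptopropionic acid 60 mg/kg sc, a dose convulsing at least 97% of vehicle-treated mice. The end point was hindlimb tonic extension. ED50 (95% confidence interval) was obtained by probit analysis, with 10-20 animals per dose.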
# Mus musculus [8] = test: Anticonvulsant potency using the PTX (picrotoxin) test in mice by peroral administration; type: functional; settings: po
# Mus musculus [9] = test: Compound was tested for anticonvulsant potency using the STRY (strychnine) test in mice upon peroral administration; type: functional; settings: po
# Mus musculus [10] = test: Compound was tested for anticonvulsant potency using the intravenous-BIC (bicuculline) test in mice; 5 out of 20 mice exhibited anticonvulsant activity; type: functional
# Mus musculus [11] = test: Compound was tested for anticonvulsant potency using the intravenous-BIC (bicuculline) test in mice; 0 out of 20 mice exhibited anticonvulsant activity; type: functional
SMILES,ED50 (Mus musculus [1]) [mg/kg],ED50 (Mus musculus [3]) [mg/kg],further results
C[C@@H](NCc1ccc(COc2ccccc2)cc1)C(N)=O,40.3,10.6,TD50 [2]: 597 mg/kg
NC(=O)[C@@H](CO)NCc1ccc(OCc2ccccc2)cc1,133,–,–
C[C@@H](NCc1ccc(SCc2ccccc2)cc1)C(N)=O,24.8,8.6,TD50 [2]: 633 mg/kg
CNC(=O)[C@@H](CO)NCc1ccc(OCc2cccc([N+](=O)[O-])c2)cc1,–,–,ED50 (Mus musculus [4]): > 400 mg/kg
CNC(=O)[C@H](CCSC)NCc1ccc(OCc2ccccc2)cc1,239,–,–
CNC(=O)[C@@H](CO)NCc1ccc(OCc2cccc(C(F)(F)F)c2)cc1,19.5,13.1,TD50 [2]: 750 mg/kg
O=C(CNCc1ccc(OCc2cccc(Cl)c2)cc1)OCc1ccccc1,–,–,ED50 (Mus musculus [5]): > 400 mg/kg
C[C@@H](NCc1ccc(OCc2ccc(F)cc2)cc1)C(N)=O,132,16.3,–
CNC(=O)[C@@H](CO)NCc1ccc(OCc2ccccc2C(F)(F)F)cc1,85.6,–,–
CNC(=O)[C@@H](NCc1ccc(OCc2ccccc2)cc1)C(C)C,55.4,–,–
C[C@@H](NCc1ccc(CCc2ccccc2)cc1)C(N)=O,40.3,17.8,TD50 [2]: 630 mg/kg
CNC(=O)[C@@H](CO)NCc1ccc(OCc2ccccc2)cc1,–,22.8,ED50 (Mus musculus [6]): 16.3 mg/kg
CNC(=O)[C@@H](CO)NCc1ccc(OCc2cccc(OC)c2)cc1,109,–,–
C[C@@H](NCc1ccc(NCc2ccccc2)cc1)C(N)=O,9.3,11.5,ED50 (Mus musculus [7]): 16.3 mg/kg; ED50 (Mus musculus [8]): 37.5 mg/kg; ED50 (Mus musculus [9]): 50.3 mg/kg; TD50 [2]: 217 mg/kg
C[C@@H](NCc1ccc(OCC2CC2)cc1)C(N)=O,124,–,–
C[C@@H](NCc1ccc(OCc2ccccc2F)cc1)C(N)=O,25.8,7,TD50 [2]: 549 mg/kg
C[C@@H](NCc1ccc(OCCc2ccccc2)cc1)C(N)=O,24.9,12.2,TD50 [2]: 1120 mg/kg
CC[C@@H](NCc1ccc(OCc2ccccc2)cc1)C(N)=O,55,7.2,TD50 [2]: 277 mg/kg

SMILES,ED50 (Mus musculus [1]) [mg/kg],ED50 (Mus musculus [3]) [mg/kg],further results
CNC(=O)CNCc1ccc(OCc2cccc(Cl)c2)cc1,30.5,48.6,–
C[C@@H](NCc1ccc(/C=C/c2ccccc2)cc1)C(N)=O,–,–,ED50 (Mus musculus [10]): 400 mg/kg
C[C@@H](NCc1ccc(Oc2ccccc2)cc1)C(N)=O,64,41.5,–
C[C@@H](NCc1ccc(CNc2ccccc2)cc1)C(N)=O,119,–,–
CCCCC(C)NCC(N)=O (centres undefined),640,–,–
C[C@@H](NCc1ccc(OCc2ccco2)cc1)C(N)=O,116,–,–
NC(=O)CNC(=O)c1ccc(OCc2cccc(Cl)c2)cc1,–,–,ED50 (Mus musculus [10]): 400 mg/kg
CNC(=O)[C@@H](CCSC)NCc1ccc(OCc2ccccc2)cc1,–,–,ED50 (Mus musculus [11]): > 400 mg/kg
NC(=O)CNc1ccc(OCc2cccc(Cl)c2)cc1,–,–,ED50 (Mus musculus [10]): 400 mg/kg
C[C@H](Nc1cccc(OCc2ccccc2)c1)C(N)=O,79.7,–,–
C[C@@H](NCc1ccc(OCc2ccoc2)cc1)C(N)=O,152,–,–
CNC(=O)[C@H](Cc1ccccc1)NCc1ccc(OCc2ccccc2)cc1,61.2,–,–
NC(=O)CNCCc1ccc(OCc2cccc(Cl)c2)cc1,192,–,–
CN(CC(N)=O)Cc1ccc(OCc2cccc(Cl)c2)cc1,114,70,–
CNC(=O)[C@@H](CO)NCc1ccc(OCc2ccccc2F)cc1,12.4,19.8,TD50 [2]: 371 mg/kg
CC[C@H](NCc1ccc(OCc2ccccc2)cc1)C(N)=O,119,–,–
C[C@@H](NCc1ccc(OCc2ccccc2Cl)cc1)C(N)=O,17.4,50.8,TD50 [2]: 525 mg/kg
C[C@@H](NCc1ccc(OCc2ccccn2)cc1)C(N)=O,172,–,–

# From ChEMBL document CHEMBL1131598, “Synthesis and anticonvulsant activity of a new class of 2-[(arylalky)amino]alkanamide derivatives” (J Med Chem, 1998)
